# Published values pooled from the literature.
# Target: Vascular endothelial growth factor receptor 1 (FLT1, Homo sapiens, UniProt P17948)
# Residues used in one study (P17948 827-1158, limits assumed): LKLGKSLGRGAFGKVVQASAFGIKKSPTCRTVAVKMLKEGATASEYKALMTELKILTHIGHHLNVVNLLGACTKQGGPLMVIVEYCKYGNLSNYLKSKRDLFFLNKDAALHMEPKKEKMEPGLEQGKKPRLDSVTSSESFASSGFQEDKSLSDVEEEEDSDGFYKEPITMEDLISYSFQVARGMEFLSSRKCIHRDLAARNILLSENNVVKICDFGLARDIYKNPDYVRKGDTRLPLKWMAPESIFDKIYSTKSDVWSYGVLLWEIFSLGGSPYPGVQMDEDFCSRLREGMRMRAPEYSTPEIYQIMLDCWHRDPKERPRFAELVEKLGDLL
Structure (SMILES),observed,action,technique,measurement,value
COc1ccc2c(Oc3ccc4c(C(=O)Nc5ccccc5N)cccc4c3)ccnc2c1,enzyme activity,inhibitor,,IC50,0.008 µM
Cc1cnc(-c2ccc(-c3ccc(NC(=O)Nc4c(F)cc(F)cc4F)cc3F)c3c2C(=O)NC3)[nH]1,binding,,competition with immobilised ligand,Kd,0.013 µM
C=CC(=O)Nc1cccc(CN2C(=O)N(c3c(Cl)c(OC)cc(OC)c3Cl)Cc3cnc(NCCCCN(CC)CC)nc32)c1,binding,,competition with immobilised ligand,Kd,0.032 µM
Cc1ccc(C(=O)Nc2ccc(Oc3cc4cnn(C)c4cc3-c3cn[nH]c3)c(F)c2)c(=O)n1-c1ccc(F)cc1,enzyme activity in cells,inhibitor,,IC50,> 1 µM
CC(C)(C)n1nc(-c2cnc3cc(OC4CC4)ccc3c2)c(C(N)=O)c1N,cell-free assay,,,IC50,> 10 µM
CNC(=O)c1cc2c(Oc3ccc(NC(=O)C4(C(=O)Nc5ccc(F)cc5)CC4)cc3)ccnc2cc1OC,enzyme activity,inhibitor,radiometric,IC50,0.013 µM
CC(C)(C)n1nc(-c2ccc3nc(OC4CC4)ccc3c2)c(C(N)=O)c1N,cell-free assay,,,IC50,8.38 µM
Cc1ccc(NC(=O)c2ccc(C)c(C(F)(F)F)c2)cc1C#Cc1nn(C2CCC(O)CC2)c2ncnc(N)c12 (centres unmarked),enzyme activity,inhibitor,radiometric,IC50,0.015 µM
